From the EternaBench riboswitch data

Test system: MS2 coat protein
Assay: apparent Kd, MS2 coat protein; higher = weaker binding; RNA-MaP array
Procedure, shortened: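 Designs measured on fewer than 10 clusters were excluded from the data. The rest were RNAs transcribed from sequenced DNA templates on an Illumina sequencing chip and incubated at room temperature, with or without input ligand, with fluorescently labeled MS2 coat protein at 1.5 nM to 3 μM for 0.8–1.5 h at the lowest to 10–20 min at the highest concentrations. Apparent Kd is the median of the per-cluster binding-curve fits.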

[1] = designed as: OFF switch for flavin mononucleotide, no ligand
[2] = ligand present: flavin mononucleotide, designed as: OFF switch for flavin mononucleotide
[3] = designed as: OFF switch for theophylline, no ligand
[4] = ligand present: theophylline, designed as: OFF switch for theophylline
[5] = designed as: ON switch for flavin mononucleotide, no ligand
[6] = ligand present: flavin mononucleotide, designed as: ON switch for flavin mononucleotide
[7] = designed as: ON switch for theophylline, no ligand
[8] = ligand present: theophylline, designed as: ON switch for theophylline
[9] = designed as: OFF switch for tryptophan, no ligand
[10] = ligand present: tryptophan, designed as: OFF switch for tryptophan
[11] = designed as: ON switch for tryptophan, no ligand
[12] = ligand present: tryptophan, designed as: ON switch for tryptophan

Sequence | apparent Kd [1] | apparent Kd [2] | also measured
AGAGCGAAUCUAACAUGAGGAUCACCCAUGUGUUAUGUUCACGAGGAUAUGUAGUCACUUAGGCGACAGAAGGCGUUCCAAGUA | 29.3 nM | 22 nM | 
CCUAUUCCUACGGAUACCAGACGAUCCGUGGCGUGUGUGAACAUGAGGAUCACCCAUGUAGUCCCUUGGCAGCCGAUGCGGGUAA |  |  | apparent Kd [3]: 34.3 nM; apparent Kd [4]: 132 nM
CACCCUAAAGGAUAUACAGCAUAGAAAACGGGUAAGUCUAAACAUGAGGAUCACCCAUGUAGAAGGUUAGAAUU | 14.8 nM | 14.5 nM | 
GUGAUCAGCGAGAAGGAGCGUGAACUGUUACGGAGAUGUAACAUAACAUGAGGAUCACCCAUGUGCUAGGAUAUCGGUAAAUAU |  |  | apparent Kd [5]: 13.3 nM; apparent Kd [6]: 7.4 nM
GUGGCGUAAGGAUAUCGUGGGAAGUGAUGAACGCUCUACUUCGAGAAGGUACAUGAGGAUCACCCAUGUGAGGG | 151 nM | 129 nM | 
AGUAAAAGAGGAUAUACAUGAGGAUCACCCAUGUUGGCGCAGACAAUCGAUGCAUCGAGUAGAAGGCUUUCAAU | 21.3 nM | 17.1 nM | 
CGGUUACUAGGAUAUACAUGAGGAUCACCCAUGUGACCUCCCGUCACGCGUGUACUGGGUAGAAGGAGUCAGGU | 24.8 nM | 34.8 nM | 
UUGGAUGAAGGAGUGAAAAGCAACUCAGAUACCAGUCUGAGUAAUGACCCUUGGCAGCUGAGAACAUGAGGAUCACCCAUGUGAC |  |  | apparent Kd [3]: 15.2 nM; apparent Kd [4]: 32.2 nM
UCACUUGUCUAGAAGGGUCGGCACAUGAGGAUCACCCAUGUAAAUGGCUGGUUCAAAUAAUUUUGACAGGAUAUAGAGAGCACU | 16.6 nM | 50.4 nM | 
CCUCAAAUGACAUGAGGAUCACCCAUGUAGCGCACAACCGCUAGAAGGACGACAAAGUCUUAUGCGUAGGAUAUAGCGAGCGCG |  |  | apparent Kd [5]: 132 nM; apparent Kd [6]: 133 nM
AUGCGCUAUAUGGAUACCAGUAUGAUAAUUGACAUGAGGAUCACCCAUGUGAGCUCUACCUACCCUUGGCAGCCAACCCUAUUUG |  |  | apparent Kd [7]: 21.9 nM; apparent Kd [8]: 22.9 nM
ACACGCUAAGGAUAUACAUGAGGAUCACCCAUGUUAAAAGUUAAAUAGGAAUGAUACCGUAGAAGGUAGGAUGA | 13.2 nM | 11.4 nM | 
UGUAUCUCGCAGAAGGCAGGUUAAGCAACAAACUGAGGAUAUGCGUAUACAUGAGGAUCACCCAUGUUCACUGAUCGCAAAUUC | 14.8 nM | 102 nM | 
ACAUGAGGAUCACCCAUGUUGAACUACCAUCGAGGACCGGUACGGCCGCCACUCGCGUUCUCCUUAGCAUCAAGGUCCGCGAAAC |  |  | apparent Kd [9]: 13.3 nM; apparent Kd [10]: 12.7 nM
GAUAUGGUGGCUCAGGAUAUGCAAGGCUUAACAUGAGGAUCACCCAUGUUAUUUAAUGUGCAAGCGCAGAAGGGAGCUUGGCAAAA |  |  | apparent Kd [5]: 9.39 nM; apparent Kd [6]: 5.53 nM
GUCGCAAUCCAGAAGGACGGGCUUGGCGAGUACGUAGGAUAUGGCAGUCACAUGAGGAUCACCCAUGUCAGGAAUUUAAUCAGG |  |  | apparent Kd [5]: 53.8 nM; apparent Kd [6]: 21.7 nM
CAAUGGCAGUUGCAGGAUAUUCGGCCGGACACAUGAGGAUCACCCAUGUAGGUUCUCCCAUGGAUGAAGAAGGGCACAACAGAAAC |  |  | apparent Kd [5]: 134 nM; apparent Kd [6]: 66.4 nM
AUGGUGUCUUAAGGAUAUGCUCGACAUGAGGAUCACCCAUGUGCCUCGUUUUCCCAACCGAGGUCGCAGAAGGUAAGUGACGUG |  |  | apparent Kd [5]: 313 nM; apparent Kd [6]: 37 nM
GGUGAAUUAGUGAGGAUAUGAUAGACAAACAAAAUACAGAAGGCACAUGAGGAUCACCCAUGUGACGGAGAGAA | 6.31 nM | 5.93 nM | 
AGUGUAAUAUAAGGAUAUAACCGCACAAGAAUGUUAGAAGGUAUUUUACAUGAGGAUCACCCAUGUGAAUGUAGUCCUCACUAU | 9.6 nM | 10.5 nM | 
UAGAAACGUACGGCCGCCACUCGGAAUUGGCUCAGACCAUACGUACAUGAGGAUCACCCAUGUUAGAGGACCGGGUAUAAUCUAA |  |  | apparent Kd [11]: 26.7 nM; apparent Kd [12]: 20.3 nM
AGGAAUAAGACAGGAUAUCGUAAAAUAUAAAACCGAGAAGGGUCACAUGAGGAUCACCCAUGUGUUCCAACGGUGAUCCCUAGA | 64.9 nM | 68.2 nM | 
CUGCCACAGAUAGAUACCAGAGGCGUGCAAGCUACAGCUCACAUGAGGAUCACCCAUGUUCUCCCUUGGCAGCUACGGUGUAAGG |  |  | apparent Kd [3]: 16.6 nM; apparent Kd [4]: 17.4 nM
GGGCGACAUGAGGAUCACCCAUGUGUCGAUACCAGUAUGAAUUUCUACCCUUGGCAGCGACGACACGGUUAUUUGUGCACUUCGA |  |  | apparent Kd [7]: 81.8 nM; apparent Kd [8]: 200 nM
GUUGCCCAGCGAGGAUAUGUGAACCGGCUGCUCACAGAAGGCGCAAAUGAUUUUCAUUAUUCCCGACAUGAGGAUCACCCAUGU | 21.9 nM | 16.3 nM | 
GAUCAACAUGAGGAUCACCCAUGUUAGGAUAUCACACCGGAAAGUGAAAUGCUUUUCUUGAGAAGGAACAAGGC | 7.91 nM | 7.28 nM | 
GUCAUUGCGGAGGAUAUAAAGCAAACCAAGAUGUUAGAAGGCCGGACAUGAGGAUCACCCAUGUGAUUGCACGC | 17.6 nM | 15 nM | 

Sequence | apparent Kd [1] | apparent Kd [2] | also measured
GGGAAACUCUACACUCACAACACAUGAGGAUCACCCAUGUUAAGAAGGUUCAGAACGGGCAAUCGAAAGGAUAUUAGGAUGGCU | 10.7 nM | 10.2 nM | 
GUAUGUGGUGAGGAUAUCCACCCGCGGGUAUAUGGAGAAGGCACUACAUGAGGAUCACCCAUGUUAACUUGCCA | 10.1 nM | 31.8 nM | 
UCGAUAAGAGGAUAUACGUGAUAGUUCUCCUCCCUAUGACUACAUGAGGAUCACCCAUGUAGAAGGCUUAACGG | 6.31 nM | 6.54 nM | 
AGUAACGGAACAUGAGGAUCACCCAUGUCAAAAGAUAAGACAAAGGAUAUCAGAUAAAGACCAAAUGAGAAGGUUGGAAGACAA |  |  | apparent Kd [5]: 43 nM; apparent Kd [6]: 31.4 nM
UGUCAAUCGCCGGAUACCAGCCUAACUGAAGGAAAUCUAAACAUGAGGAUCACCCAUGUAGGCCCUUGGCAGCCGAGUAAGUACA |  |  | apparent Kd [3]: 40.3 nM; apparent Kd [4]: 125 nM
AACGAUUAAUCGGCCGCCACUCACAUGAGGAUCACCCAUGUUGUUCUUCCAGGUGGUUCUGUUCCGAGGACCGGGAUUCCGUCCU |  |  | apparent Kd [9]: 55.1 nM; apparent Kd [10]: 57.5 nM
GUCAGGUGGACAGGAUAUCGUGCUCGUAGACAUGAGGAUCACCCAUGUUCGCUCUUCUUCGGCAUCGAGAAGGGUCUCCAAUCU | 34.8 nM | 35.8 nM | 
CGUCAGUAAGGAUAUACCCGCACUUAACACGAGCGUCGUCGGUAGAAGGUACAUGAGGAUCACCCAUGUAGAAA | 7.84 nM | 8.95 nM | 
AAAAGAAGCUGAGGAUAUUGGUUAACAUGAGGAUCACCCAUGUCGUUGGUGGAAAACACCUGACGCAAGAAGGCAGACACUUAU |  |  | apparent Kd [5]: 15.7 nM; apparent Kd [6]: 7.81 nM
GGCGCGGCAGGAUAUGGAUGACGUGACAUGAGGAUCACCCAUGUGCUUAGAUCAUUCGUACCAGAAGGGCCCGCAG | 4.29 nM | 4.3 nM | 
AGCGAUGACUGAGGAUAUGCUGUUAGGACAUUGCAACAUGAGGAUCACCCAUGUGAAGGCCGUCAGCAGAAGGCAGUACGUGGA |  |  | apparent Kd [5]: 6.08 nM; apparent Kd [6]: 4.75 nM
GAUUGAGUUCUAGGAUAUCCAGAGCGGCGUGGGACAUGAGGAUCACCCAUGUGCUCUAUGAUCAUGGAGAAGGAGAACCCCGUU | 37.3 nM | 46 nM | 
ACAUGAGGAUCACCCAUGUGGUCGGCUAUCUACCCAAUGGGCGAGGAUAUCGAGGCAAGAUAAUUCGAGAAGGCGCGUAAGAUA | 101 nM | 47.4 nM | 
AACAGAAGGCAAGGAUAUAAGGGACCCCCAACAUGAGGAUCACCCAUGUUCUAUGAGGCCGAAUUUUAGAAGGUGCGGGACUAG |  |  | apparent Kd [5]: 43.9 nM; apparent Kd [6]: 32.2 nM
GGUCCACAUGAGGAUCACCCAUGUAAGGAUAUCCUGUUUUCUGGUUUAGAGUCGCGAAGGAGAAGGUACAUUAA | 22.5 nM | 41.1 nM | 
UGCAAUGGGUGAGGAUAUACCCACACACAUGAGGAUCACCCAUGUUUCACAAAGGUGAUGACGCGGUAGAAGGCACAAUCCACU |  |  | apparent Kd [5]: 268 nM; apparent Kd [6]: 98.1 nM
CUGACGUCAGGAUAUGCUAAUAAACAACAUAAAAGACAAGUGCAGAAGGGACAUGAGGAUCACCCAUGUGAAAA | 14.6 nM | 15.3 nM | 
GUCCACGUCCAAGGAUAUAAUACGAUACAUGAGGAUCACCCAUGUAAGGAGUGUAGAGUACGAUGUUAGAAGGUGGCAUUGCAG | 11.9 nM | 11.1 nM | 
AGAAUGUCAGGAUAUACUCGCUAUGUCGCCAAGUCACGCCGACAUGAGGAUCACCCAUGUAGAAGGGACAAGUA | 12.9 nM | 11.7 nM | 
GAGCUCCACAAGAAGGGCCGUUGCCCAUGGAAGGACGGCACAUGAGGAUCACCCAUGUUGGCAGGGCAGGAUAUUGCAUUUAUU | 26 nM | 82.8 nM | 
GGAUGCUCGACUCAGGAUAUACACACCGCAACAUGAGGAUCACCCAUGUAAUACGAACAAUGCACGUAGAAGGGAGGUUAACUCGA |  |  | apparent Kd [5]: 46.4 nM; apparent Kd [6]: 19.1 nM
AAAACGCAACUCGAUACCAGUACACUGAGUCUUCGCCACGACAUGAGGAUCACCCAUGUGUACCCUUGGCAGCGACAGAGCCACA |  |  | apparent Kd [3]: 53.9 nM; apparent Kd [4]: 261 nM
CACAUGAGGAUCACCCAUGUCUACGAAAGAUGUAGGGAAAAGAGAAGGUGGAGGGAACUGCCAGCCAAGGAUAUCUGCACUCGA | 31.8 nM | 33.3 nM | 
AAAACUAAAGUCAGGAUAUAACGAAUCGAAGAUAGAUAGAAGGGACAUGAGGAUCACCCAUGUGAGGAAGACAA | 13.1 nM | 11.1 nM | 
CAGAACAUGAGGAUCACCCAUGUAAACGACCGAGGACCGGUACGGCCGCCACUCGAUAUGUCUUGAGGGAGAUAUGGAUUCACAU |  |  | apparent Kd [11]: 39.9 nM; apparent Kd [12]: 38.3 nM
CCGCCACGUCAAGGAUAUGCACGGGAGCCCGUAGCAGAAGGUGAGGCGAACGCCAUCCCACAUGAGGAUCACCCAUGUACGGGC |  |  | apparent Kd [5]: 786 nM; apparent Kd [6]: 202 nM
ACAUGAGGAUCACCCAUGUUCACGGUUCACGAAGUCUAAAGCUAGGAUAUCAUUGGGUGGGCGCAUGAGAAGGAGCUUCCCGUA |  |  | apparent Kd [5]: 70.1 nM; apparent Kd [6]: 44.3 nM
